Laboratory results reported in ChEMBL document CHEMBL5338743, “Identification of a Selective SCoR2 Inhibitor That Protects Against Acute Kidney Injury” (J Med Chem, 2023).
Active and inactive are the calls of the source. The calls are words filed in the database; no cut-off is given here.

Legend:
[1] = Drug uptake in mouse serum at 120 mg/kg body weight, ip measured at 24 hrs post injection by HPLC/mass spectrometry analysis; assay type: ADME, organism-based; conditions: in vivo
Summary of the method: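 Serum collected 24 h after i.p. injection; compound level measured by HPLC/mass spectrometry.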

[2] = molecular target: T1, Aldo-keto reductase family 1 member A1 (Homo sapiens) (UniProt P14550); experiment: Binding affinity to C-terminal 6His-tagged human recombinant SCoR2 AKR1A1 expressed in Escherichia coli BL21-CodonPlus competent cells assessed as thermal stability by measuring melting temperature at +/- 250 uM preincubated for 15 mins with NADPH followed by compound addition and measured after 30 mins by SYPRO orange dye based DSF analysis (reference value: 51.4 degreeC)
T1 sequence (whole entry): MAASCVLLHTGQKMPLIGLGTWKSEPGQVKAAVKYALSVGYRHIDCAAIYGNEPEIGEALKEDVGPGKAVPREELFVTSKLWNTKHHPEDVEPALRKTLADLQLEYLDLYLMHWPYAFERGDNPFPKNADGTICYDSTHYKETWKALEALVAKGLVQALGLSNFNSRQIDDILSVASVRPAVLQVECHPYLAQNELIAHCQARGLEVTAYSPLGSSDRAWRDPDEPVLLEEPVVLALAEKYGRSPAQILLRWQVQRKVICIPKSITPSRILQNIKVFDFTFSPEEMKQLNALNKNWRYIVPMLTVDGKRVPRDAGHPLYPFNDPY
Summary of the method: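 5 μM protein with or without 250 μM NADPH or NADP⁺ and 250 μM inhibitor; cofactor preincubated 15 min, then inhibitor 30 min at room temperature. 10X SYPRO Orange added; temperature ramped 25–70°C in 0.3°C steps. DMSO-matched controls (1%); duplicates.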

Mus musculus [3] = experiment: Protection against ischemia/reperfusion induced acute kidney injury in mouse assessed as increase in SNO-PKM2 level in kidney at 120 mg/kg, ip pretreated for 18 hrs followed by kidney injury surgery and measured after 24 hrs by Western blot analysis; assay type: functional, organism-based; conditions: time 42.0 hrs
Summary of the method: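 Kidneys from sham or I/R mice (120 mg/kg i.p. or DMSO) homogenized in HEN buffer with MMTS, then SDS/MMTS blocking at 50°C for 20 min and acetone-precipitated. 2 mg lysate captured on thiopropyl-Sepharose with 50 mM ascorbate, 4 h in the dark; no-ascorbate controls. PKM2 detected by western blot and normalized to input PKM2, n=3.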

[4] = Renal toxicity in mouse assessed as effect on anatomy of cortex at 120 mg/kg, ip treated for 18 hrs under basal conditions by H and E staining based analysis; assay type: organism-based; conditions: in vivo
Summary of the method: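 Sham-operated mice given 120 mg/kg i.p. or vehicle; kidney cortex and medulla examined by H&E staining.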

Mus musculus [5] = experiment: Protection against ischemia/reperfusion induced acute kidney injury in mouse assessed as reduction in serum creatinine level at 120 mg/kg, ip pretreated for 18 hrs followed by kidney injury surgery and measured after 24 hrs; assay type: functional, organism-based; conditions: time 42.0 hrs
Summary of the method: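 Male mice (9–11 weeks, 25–28 g) given i.p. dose 18 h before ischemia–reperfusion AKI surgery under isoflurane; serum taken 24 h after reperfusion. Creatinine and BUN measured by a clinical laboratory; DMSO-treated controls.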

[6] = In vivo inhibition of SCoR2 in ischemia/reperfusion induced acute kidney injury mouse model assessed as reduction in SNO-CoA metabolic activity in kidneys at 120 mg/kg, ip pretreated for 18 hrs followed by kidney injury surgery and measured after 24 hrs relative to control; assay type: functional; conditions: time 42 hrs
Summary of the method: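 Male mice (9–11 weeks, 25–28 g) dosed i.p. 18 h before renal ischemia–reperfusion surgery under isoflurane; kidneys taken 24 h after reperfusion. Kidney lysate SNO-CoA reductase activity measured with 200 μM SNO-CoA, 100 μM NADPH, 2 min, triplicate assays; DMSO-treated controls.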

Mus musculus [7] = experiment: In vivo inhibition of SCoR2 in C57BL/6J mouse assessed as reduction in SNO-CoA metabolic activity in heart at 120 mg/kg body weight, ip administered as single dose into abdomen measured after 18 hrs; assay type: functional, organism-based
Summary of the method: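 Single i.p. injection into the mouse abdomen, DMSO vehicle; organs collected 18 h later. Tissues homogenized in 50 mM phosphate pH 7.0, 150 mM NaCl, EDTA/DTPA, then clarified; lysate started reactions with 200 μM SNO-CoA and 100 μM NADPH, 2 min, NADPH loss monitored, in triplicate. Compared with vehicle and SCoR2−/− kidneys.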

In the case of `O=C1NC(=O)C2(N1)c1ccccc1-c1ccc(C3CC3)cc12` (configuration not stated), the Drug uptake [1] is reported as “Active”, the Tm [2] is reported as 53.4 °C and the Activity (Mus musculus [3]) is reported as “Active”. The Activity [4] was “Non-Toxic”, the Activity (Mus musculus [5]) was “Active” and the inhibition in vivo at 120 mg/kg [6] was 80%. For the same compound, the inhibition (Mus musculus [7]) was “Active”.
